Our source for the Activity, IC50 and inhibition values is ChEMBL document CHEMBL3822416, “Design, Synthesis, and Structure-Activity Relationship Study of Novel Indole-2-carboxamide Derivatives as Anti-inflammatory Agents for the Treatment of Sepsis” (J Med Chem, 2016).

Data set [1] concerns Mus musculus. In words: Downregulation of TNF-alpha mRNA level in lung of LPS-induced C57BL/6 mouse sepsis model at 10 mg/kg, iv administered 15 mins prior to LPS challenge measured after 6 hrs by RT-qPCR analysis. In kind it is functional, organism-based. In outline: (§1)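 Male C57BL/6 mice were given 10 mg/kg by tail-vein injection 15 min before 20 mg/kg LPS and killed after 6 h; lungs were harvested. RNA was extracted with TRIZOL and quantified by real-time quantitative PCR as relative mRNA amount.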
(In general: Real-time PCR tracks product formation cycle by cycle.)

The test system of data set [2] is Mus musculus. In words: Downregulation of IL-33 mRNA level in lung of LPS-induced C57BL/6 mouse sepsis model at 10 mg/kg, iv administered 15 mins prior to LPS challenge measured after 6 hrs by RT-qPCR analysis. In kind it is functional, organism-based. In outline: as §1
Data set [3] relates to Mus musculus. In words: Downregulation of IL-12 mRNA level in lung of LPS-induced C57BL/6 mouse sepsis model at 10 mg/kg, iv administered 15 mins prior to LPS challenge measured after 6 hrs by RT-qPCR analysis. In kind it is functional, organism-based. In outline: as §1
For data set [4], the system named is Mus musculus. In words: Downregulation of IL-6 mRNA level in lung of LPS-induced C57BL/6 mouse sepsis model at 10 mg/kg, iv administered 15 mins prior to LPS challenge measured after 6 hrs by RT-qPCR analysis. In kind it is functional, organism-based. A digest of the protocol: as §1
For data set [5], the species on record is Mus musculus. In words: Acute toxicity in C57BL/6 mouse heart by hematoxylin and eosin staining-based histopathologiacal analysis. In kind it is organism-based. The note with it: in vivo.
For data set [6], the system named is Mus musculus. In words: Decrease in MPO activity in C57BL/6 mouse lung at 10 mg/kg, iv after 6 hrs in presence of O-dianisidine dihydrochloride relative to control. It is filed as ADME, organism-based. The note with it: in vivo. In outline: (§2)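 Mice were given 10 mg/kg iv 15 min before 20 mg/kg LPS or without LPS; saline served as control, and animals were killed 6 h later. Lung supernatants were incubated with 0.01% H2O2 and O-dianisidine dihydrochloride 0.167 mg/mL for 30 min, with absorbance change at 460 nm. One unit degrades 1 µmol peroxide/min at 37 °C; values are expressed as units/g lung.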

The species named for data set [7] is Mus musculus. In words: Acute toxicity in C57BL/6 mouse kidney by hematoxylin and eosin staining-based histopathologiacal analysis. It is filed as organism-based. The note with it: in vivo.
Data set [8] relates to Mus musculus. In words: Antiinflammatory activity in LPS-induced C57BL/6 mouse sepsis model assessed as suppression of TNF-alpha release in serum at 10 mg/kg, iv administered 15 mins prior to LPS challenge measured after 6 hrs relative to control. It is filed as functional, organism-based. In outline:
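Male C57BL/6 mice, 18-22 g, were injected via tail vein with 10 mg/kg 15 min before 20 mg/kg LPS; controls received saline. Blood was taken with a heparinized syringe 6 h after LPS under anesthesia. Serum TNF-α was measured by ELISA (pg/mL).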

Data set [9] concerns Mus musculus. In words: Antiinflammatory activity in LPS-induced C57BL/6 mouse sepsis model assessed as decrease in pulmonary lobule structural changes at 10 mg/kg, iv administered 15 mins prior to LPS challenge measured after 6 hrs by hematoxylin and eosin staining. It is filed as functional, organism-based. A digest of the protocol: (§3)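 Male C57BL/6 mice (18-22 g), randomized into groups. Compound at 10 mg/kg was given by tail-vein injection 15 min before LPS 20 mg/kg; controls received saline. Animals were sacrificed 6 h after LPS. Lung was fixed in 4% paraformaldehyde, paraffin-embedded, cut at 5 µm and H&E stained. A pathologist, blinded, scored alveolar congestion, hemorrhage, neutrophil infiltration and alveolar wall thickness/hyaline membrane.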

For data set [10], the system named is Mus musculus. In words: Antiinflammatory activity in LPS-induced C57BL/6 mouse sepsis model assessed as reduction in airspace inflammation in lung at 10 mg/kg, iv administered 15 mins prior to LPS challenge measured after 6 hrs by hematoxylin and eosin staining. In kind it is functional, organism-based. A digest of the protocol: as §3
Data set [11] deals with Mus musculus. In words: Toxicity in C57BL/6 mouse assessed as change in body weight at 20 mg/kg, iv administered for 7 days measured every 24 hrs of compound dosing relative to control. The note with it: in vivo. It is filed as organism-based.
The subject of data set [12] is RAW264.7. In words: Inhibition of LPS-induced TNF-alpha production in mouse RAW264.7 cells preincubated for 30 mins prior to LPS challenge measured after 24 hrs by ELISA. In kind it is functional, cell-based. The settings on record: Mus musculus, RAW264.7; read-out: IC50. In outline:
(§4)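 RAW 264.7 cells (ATCC) were grown in DMEM with 10% FBS and penicillin/streptomycin at 37 °C, 5% CO2. Cells were seeded at 400,000/well and incubated for 24 h, pretreated with compound for 30 min, then given 0.5 µg/mL LPS for 24 h. Medium TNF-α or IL-6 was measured by ELISA and normalized to total protein of viable cell pellets.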
(ELISA stands for enzyme-linked immunosorbent assay.)

The subject of data set [13] is Mus musculus. In words: Antiinflammatory activity in LPS-induced C57BL/6 mouse sepsis model assessed as inhibition of neutrophils infiltration in lung by measuring MPO activity at 10 mg/kg, iv administered 15 mins prior to LPS challenge measured after 6 hrs in presence of O-dianisidine dihydrochloride relative to control. It is filed as functional, organism-based. A digest of the protocol:
as §2

Data set [14] concerns Mus musculus. In words: Downregulation of COX2 mRNA level in lung of LPS-induced C57BL/6 mouse sepsis model at 10 mg/kg, iv administered 15 mins prior to LPS challenge measured after 6 hrs by RT-qPCR analysis. In kind it is functional, organism-based. A digest of the protocol:
as §1

The species entered for data set [15] is Mus musculus. In words: Acute toxicity in C57BL/6 mouse liver by hematoxylin and eosin staining-based histopathologiacal analysis. In kind it is organism-based. The settings on record: in vivo.
For data set [16], the system named is Mus musculus. In words: Antiinflammatory activity in LPS-induced C57BL/6 mouse sepsis model assessed as inhibition of macrophage infiltration in lung at 10 mg/kg, iv administered 15 mins prior to LPS challenge measured after 6 hrs by F4/80 and hematoxylin-staining based microscopy. In kind it is functional, organism-based. In outline:
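C57BL/6 males were dosed with 10 mg/kg iv (tail vein) 15 min before 20 mg/kg LPS and sacrificed 6 h later. Paraffin lung sections had antigen retrieval by pressure cooker in 10 mM citrate pH 6.5, then H2O2, 5% BSA block, anti-F4/80 overnight at 4 °C, HRP secondary, DAB and hematoxylin counterstain. The % F4/80-positive cells was counted in 10 random 200× fields per section.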

The subject of data set [17] is RAW264.7. In words: Inhibition of LPS-induced IL6 production in mouse RAW264.7 cells preincubated for 30 mins prior to LPS challenge measured after 24 hrs by ELISA. The settings on record: Mus musculus, RAW264.7; read-out: IC50. In kind it is functional, cell-based. In outline:
as §4

For data set [18], the system named is Mus musculus. In words: Downregulation of IL-1beta mRNA level in lung of LPS-induced C57BL/6 mouse sepsis model at 10 mg/kg, iv administered 15 mins prior to LPS challenge measured after 6 hrs by RT-qPCR analysis. It is filed as functional, organism-based. In outline: as §1
Data set [19] has as its system RAW264.7. In words: Inhibition of LPS-induced IL6 production in mouse RAW264.7 cells at 10 uM preincubated for 30 mins prior to LPS challenge measured after 24 hrs by ELISA. In kind it is functional. A digest of the protocol:
as §4

The subject of data set [20] is RAW264.7. In words: Inhibition of LPS-induced TNF-alpha production in mouse RAW264.7 cells at 10 uM preincubated for 30 mins prior to LPS challenge measured after 24 hrs by ELISA. It is filed as functional. In outline:
as §4

The source made the active and inactive calls. The calls are words filed in the database; no cut-off is given here.

What is called IC50 is the concentration that gives 50% inhibition. As usually defined, the inhibition is how much of the control response was suppressed. Turning to `CN1CCN(c2ccc(NC(=O)c3cc4cc(NC(=O)c5ccco5)ccc4n3Cc3ccc(C(F)(F)F)cc3)cc2)CC1`, the outcome in data set [1], in data set [2], in data set [3], in data set [4], in [8] and in data set [9] was Active. In addition, the result in data set [10], in [14] and in [18] was Active. Besides, the Activity entry in [5], in [6], in [7], in [11] and in data set [15] was “Non-toxic” in each case. The IC50 worked out at 2.66 µM in data set [12] and 2.9 µM in data set [17]. Besides, the inhibition result in data set [13] and in data set [16] was “Active” in each case.

In the case of `CN1CCN(c2ccc(NC(=O)c3cc4cc(NC(=O)N(C)C)ccc4n3Cc3ccc(C(F)(F)F)cc3)cc2)CC1`, the result in data set [1], in data set [2], in data set [3], in data set [4], in [8] and in data set [9] was Active. For the same compound, the outcome in data set [10], in data set [14] and in [18] was Active. Also, the Activity result in [5], in [6], in [7], in data set [11] and in data set [15] was “Non-toxic” throughout. The IC50 in [12] came to 2.67 µM; in data set [17], 1.24 µM. The inhibition result in data set [13] and in data set [16] was “Active” in each case.

As to `CCCn1c(-c2c[nH]c3ncccc23)nc2ccc(N3CCN(C)CC3)nc21`, the result in data set [1], in [2], in data set [3], in [4], in [9] and in data set [10] was Active. The Activity result in data set [6] is “Non-toxic”. For the same compound, the inhibition at 10 µM stood at 69.5% in data set [19] and 67.3% in data set [20]. Moreover, the inhibition result in [13] and in data set [16] was “Active” in each case. Besides, the result in [14] and in [18] was inactive.
